Measured values reported in ChEMBL document CHEMBL1955846, “Aminopyrimidinone cdc7 kinase inhibitors” (Bioorg Med Chem Lett, 2012).

Columns and labels:
[1] = system: HCT-116; experiment: Cytotoxicity against human HCT116 cells after 3 days by CellTitre Glo assay; type: functional, cell-based; conditions: HCT-116, 72 h
In short: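 HCT-116 cells seeded at 3000 cells per well and held 24 h at 37 °C. Next day, treated with serial dilutions of inhibitor. After 3 days, an equal volume of Cell Titer GLO was added and luminescence read. EC50 derived from the viability readout.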

[2] = target: T1, CDC7/DBF4 (Cell division cycle 7-related protein kinase/Activator of S phase kinase) (Homo sapiens, UniProt O00311); experiment: Inhibition of CDC7/DBF4-mediated MCM2 phosphorylation in human HCT116 cells after 6 hrs by spectrophotometric analysis; type: cell-based, HCT-116
T1 sequence (Q9UBU7 whole entry): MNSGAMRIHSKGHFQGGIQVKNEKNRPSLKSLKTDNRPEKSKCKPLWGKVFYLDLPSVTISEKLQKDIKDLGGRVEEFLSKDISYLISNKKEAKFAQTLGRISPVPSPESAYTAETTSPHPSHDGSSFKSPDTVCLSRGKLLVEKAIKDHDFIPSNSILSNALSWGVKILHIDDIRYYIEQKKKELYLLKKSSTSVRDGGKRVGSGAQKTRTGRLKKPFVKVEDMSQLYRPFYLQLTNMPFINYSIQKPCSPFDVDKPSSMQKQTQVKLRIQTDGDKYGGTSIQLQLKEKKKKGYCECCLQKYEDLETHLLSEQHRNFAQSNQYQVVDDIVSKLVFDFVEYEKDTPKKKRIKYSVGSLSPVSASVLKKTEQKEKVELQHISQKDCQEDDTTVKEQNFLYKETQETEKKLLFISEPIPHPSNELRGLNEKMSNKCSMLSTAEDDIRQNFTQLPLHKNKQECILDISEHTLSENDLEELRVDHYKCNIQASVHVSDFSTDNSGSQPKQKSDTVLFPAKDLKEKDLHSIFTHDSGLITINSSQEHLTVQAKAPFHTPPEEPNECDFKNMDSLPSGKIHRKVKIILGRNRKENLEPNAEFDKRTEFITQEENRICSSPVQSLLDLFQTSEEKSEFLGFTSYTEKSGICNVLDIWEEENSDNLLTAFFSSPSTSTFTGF
T1 sequence (O00311 whole entry): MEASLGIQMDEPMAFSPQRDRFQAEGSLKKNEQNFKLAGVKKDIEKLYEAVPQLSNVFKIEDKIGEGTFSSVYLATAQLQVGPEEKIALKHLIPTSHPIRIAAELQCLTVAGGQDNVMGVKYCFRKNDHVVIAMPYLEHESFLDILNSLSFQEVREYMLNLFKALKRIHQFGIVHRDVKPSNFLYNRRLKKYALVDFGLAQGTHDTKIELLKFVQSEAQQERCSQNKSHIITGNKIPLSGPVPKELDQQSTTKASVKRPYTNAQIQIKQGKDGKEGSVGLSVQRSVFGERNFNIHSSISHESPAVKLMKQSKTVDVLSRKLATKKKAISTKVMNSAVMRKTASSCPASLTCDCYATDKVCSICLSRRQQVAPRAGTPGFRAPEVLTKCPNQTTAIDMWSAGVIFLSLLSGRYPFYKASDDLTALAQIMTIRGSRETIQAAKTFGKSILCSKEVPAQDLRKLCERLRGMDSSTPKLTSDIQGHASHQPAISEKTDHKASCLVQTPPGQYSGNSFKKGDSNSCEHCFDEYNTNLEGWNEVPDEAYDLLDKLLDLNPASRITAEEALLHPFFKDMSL

[3] = target: T1, CDC7/DBF4 (Cell division cycle 7-related protein kinase/Activator of S phase kinase); experiment: Inhibition of human CDC7/DBF4 expressed using baculovirus expression system assessed as [33P]gamma-ATP incorporation into substrate after 60 mins by gamma counting

Compound | EC50 [2] [nM] | Ki [3] [nM] | EC50 [1] [nM]
O=c1cc(NC2CCCCC2)cc(-c2c[nH]c3ncccc23)[nH]1 | – | 1.1 | –
O=c1cc(-c2cn[nH]c2)nc(NC2CCCCC2)[nH]1 | – | 15 | –
O=c1cc(-c2c[nH]c3ncccc23)nc(-c2ccccc2)[nH]1 | 410 | 0.25 | 830
O=c1nc(-c2c[nH]c3ncccc23)cc(NC2CCCCC2)[nH]1 | – | 1.4 | –
COC1CCN(c2nc(-c3c[nH]c4ncccc34)cc(=O)[nH]2)CC1 | 300 | 0.2 | 520
O=c1cc(-c2c[nH]c3ncccc23)nc(NC(c2ccccc2)c2ccccc2)[nH]1 | – | 328 | –
Nc1nccc(-c2cc(=O)[nH]c(NC3CCCCC3)n2)n1 | – | 5 | –
O=c1cc(-c2ccccc2)nc(NC2CCCCC2)[nH]1 | – | 230 | –
Oc1cc(NC2CCCCC2)nc(-c2c[nH]c3ncccc23)c1 | – | 5.4 | –
O=c1nc(-c2c[nH]c3ncccc23)nc(NC2CCCCC2)[nH]1 | – | 0.3 | –
O=c1cc(-c2ccc3[nH]ncc3c2)nc(NC2CCCCC2)[nH]1 | – | 0.5 | –
O=c1cc(-c2c[nH]c3ncccc23)cc(NC2CCCCC2)[nH]1 | – | 0.5 | –
O=c1cc(-c2cccnc2)nc(NC2CCCCC2)[nH]1 | – | > 1200 | –

Now from value to compound, other results behind:

EC50 [2] [nM] | Ki [3] [nM] | Compound | EC50 [1] [nM]
2610 | 0.11 | CN1CCC(Nc2nc(-c3c[nH]c4ncccc34)cc(=O)[nH]2)CC1 | 7370
143 | 0.12 | O=c1cc(-c2c[nH]c3ncccc23)nc(Nc2ccccc2)[nH]1 | 443
1780 | 0.2 | O=c1cc(-c2c[nH]c3ncccc23)nc(N2CCC(O)CC2)[nH]1 | 6190
300 | 0.14 | O=c1cc(-c2c[nH]c3ncccc23)nc(NC2CCOCC2)[nH]1 | 2460
60 | 0.18 | COCCN(CCOC)c1nc(-c2c[nH]c3ncccc23)cc(=O)[nH]1 | 2210
300 | 0.18 | O=c1cc(-c2c[nH]c3ncccc23)nc(N2CCOCC2)[nH]1 | 450
180 | < 0.07 | O=c1cc(-c2c[nH]c3ncccc23)nc(NCc2ccccc2)[nH]1 | 122
60 | < 0.07 | O=c1cc(-c2c[nH]c3ncccc23)nc(NC2CCCCC2)[nH]1 | 103
15 | 0.09 | CN(c1nc(-c2c[nH]c3ncccc23)cc(=O)[nH]1)C1CCCCC1 | 106
